Assay results reported in PMC8606101 (The Biochemical journal, 2017).
Entries after “also recorded” stand apart in the source; their conditions may differ. Like-named read-outs stand apart in the source and are kept apart here. One block for each molecule: values may come before it.

Experiments:
ADAM9 = target: T1, ADAM9 (Mus musculus, UniProt Q61072); assay type: cell-based; conditions: for dose dependence of inhibition of ADAM9-dependent release of EphB4-AP: titration; for stimulation of ADAM9-dependent shedding of EphB4-AP: 20 ng/ml PMA, 100 μM PV or 2.5 μM IO, 30 minutes
T1 sequence (Q61072 30-845): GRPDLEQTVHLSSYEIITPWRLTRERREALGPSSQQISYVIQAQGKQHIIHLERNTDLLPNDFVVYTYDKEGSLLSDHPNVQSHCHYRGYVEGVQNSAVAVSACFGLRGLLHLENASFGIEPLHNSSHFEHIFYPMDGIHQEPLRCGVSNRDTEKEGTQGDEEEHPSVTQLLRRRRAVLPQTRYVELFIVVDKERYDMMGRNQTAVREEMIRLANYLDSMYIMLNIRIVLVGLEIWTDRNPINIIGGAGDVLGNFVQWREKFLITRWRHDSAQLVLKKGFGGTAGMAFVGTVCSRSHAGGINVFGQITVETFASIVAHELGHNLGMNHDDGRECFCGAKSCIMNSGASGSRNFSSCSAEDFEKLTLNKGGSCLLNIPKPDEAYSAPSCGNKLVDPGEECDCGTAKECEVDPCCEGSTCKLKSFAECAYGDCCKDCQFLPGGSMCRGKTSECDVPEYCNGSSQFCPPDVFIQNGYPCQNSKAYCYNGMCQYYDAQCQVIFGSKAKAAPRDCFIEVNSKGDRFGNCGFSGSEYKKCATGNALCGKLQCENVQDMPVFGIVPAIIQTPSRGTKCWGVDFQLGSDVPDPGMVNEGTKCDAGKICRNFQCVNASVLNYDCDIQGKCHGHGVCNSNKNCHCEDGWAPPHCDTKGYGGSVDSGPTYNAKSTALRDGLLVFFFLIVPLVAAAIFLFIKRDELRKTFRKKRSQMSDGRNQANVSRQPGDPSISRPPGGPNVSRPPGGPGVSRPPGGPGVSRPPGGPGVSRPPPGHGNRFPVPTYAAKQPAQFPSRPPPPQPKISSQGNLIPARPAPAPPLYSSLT

ADAM10 [1] = conditions: cited from earlier work; for IC50: read-out: Potency (IC50/inhibition constant) ADAM10, cell-based
ADAM10 [2] = target: T2, ADAM10 (Mus musculus, UniProt O35598); experiment: ADAM10-dependent shedding of BTC-AP in wild type mEFs; assay type: cell-based; conditions: WT mEFs, Supplementary Figure 2
T2 sequence (O35598 215-749): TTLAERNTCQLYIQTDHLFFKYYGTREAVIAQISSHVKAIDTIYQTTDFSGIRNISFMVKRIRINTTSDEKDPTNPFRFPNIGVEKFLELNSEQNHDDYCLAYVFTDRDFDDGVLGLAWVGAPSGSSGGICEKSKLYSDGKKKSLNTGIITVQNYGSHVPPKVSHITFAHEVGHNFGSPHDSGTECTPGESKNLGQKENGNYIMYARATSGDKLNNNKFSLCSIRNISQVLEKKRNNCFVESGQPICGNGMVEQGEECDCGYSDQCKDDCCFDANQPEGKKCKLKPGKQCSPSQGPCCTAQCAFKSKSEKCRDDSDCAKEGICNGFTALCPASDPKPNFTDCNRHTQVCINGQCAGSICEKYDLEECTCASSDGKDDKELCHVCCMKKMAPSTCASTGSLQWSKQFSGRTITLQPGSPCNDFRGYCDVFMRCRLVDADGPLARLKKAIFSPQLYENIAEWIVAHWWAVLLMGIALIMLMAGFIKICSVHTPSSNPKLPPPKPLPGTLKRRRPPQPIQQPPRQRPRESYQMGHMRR
Summary of the method: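 Wild-type mEFs were transiently transfected with AP-tagged betacellulin using Lipofectamine2000. Cells were washed 1 h in OptiMEM, then given fresh OptiMEM with or without test compound for 30 min to 2 h. AP activity was measured colorimetrically in supernatant and lysate from three identical wells. Shedding = supernatant AP / (lysate + supernatant AP).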

[3] = system: recombinant soluble ADAM9; conditions: cited from earlier work; for Ki: read-out: Ki recombinant soluble ADAM9; for inhibition of recombinantly expressed ADAM9: concentrations up to 200 nM
ADAM17 = conditions: 1 μM; cited from earlier work
ADAM12 = conditions: read-out: Potency (IC50/inhibition constant) ADAM12, cell-based; cited from earlier work
[4] = system: EphB4-AP background shedding; experiment: Basal/background EphB4-AP shedding in cells expressing inactive ADAM9 E>A; assay type: cell-based, mouse; conditions: for effect on EphB4-AP shedding in the absence of active A9 (EA9 cells): 20 ng/ml PMA, 100 μM PV or 2.5 μM IO, 30 minutes
Summary of the method: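 Adam10/17-/- mEFs were co-transfected (Lipofectamine2000) with ADAM9 E>A plasmid (1.5 µg per 6-well well) and EphB4-AP (1 µg). After a 1 h OptiMEM wash, cells were held in fresh OptiMEM ± stimuli or inhibitor. Times were 30 min for stimuli (pervanadate freshly made from vanadate + H2O2) and 2 h for inhibitors. Readout was colorimetric AP in supernatant/(lysate+supernatant), as fold over untreated cells; mean ± SEM, ≥3 experiments, Dunnett's test.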

ADAM15 = conditions: read-out: Potency (IC50/inhibition constant) ADAM15, cell-based; cited from earlier work

IC50 (ADAM9): 50 nM
Molecule: CNC(=O)[C@H](Cc1ccccc1)NC(=O)[C@H](CC(C)C)[C@H](CSc1cccs1)C(=O)NO [Batimastat/BB94, Batimastat]
IC50 (ADAM10 [1]): ~200 nM

effect on ADAM9-mediated shedding of EphB4-AP (ADAM9; concentrations of up to 10 μM, Adam10/17−/− mEFs): did not block
effect on ADAM9-dependent processing of EphB4-AP (ADAM9; concentrations up to 5 μM): did not block
lowest concentration inhibiting shedding of the ADAM10 substrate betacellulin-AP (ADAM10 [2]): 0.04 µM
Molecule: CNC(=O)[C@@H](NC(=O)[C@H](CCCc1ccccc1)[C@H](C)N(O)C=O)C(C)(C)C [GI254023X]
IC50 ([3]; read-out: IC50 soluble ADAM9, biochemical assays): 280 ± 110 nM
block of ADAM10 in cell-based assays (ADAM10 [1]; 1 μM): blocks ADAM10
block of ADAM17 in cell-based assays (ADAM17): not ADAM17

IC50 (ADAM9): 720 nM
dose dependence of inhibition of ADAM9-dependent release of EphB4-AP (ADAM9; Adam10/17−/− mEFs, 2 hours): dose-dependent manner
Molecule: CNC(=O)[C@H](Cc1c[nH]c2ccccc12)NC(=O)[C@@H](CC(=O)NO)CC(C)C [GM6001]
IC50 (ADAM12): 5930 nM

IC50 (ADAM9): 130 nM
dose dependence of inhibition of ADAM9-dependent release of EphB4-AP (ADAM9; Adam10/17−/− mEFs, 2 hours): dose-dependent manner
Molecule: CNC(=O)[C@@H](NC(=O)[C@H](CC(C)C)[C@H](O)C(=O)NO)C(C)(C)C [Marimastat]
Ki ([3]; biochemical assays): 274 nM

Molecule: CCCCCCCCCCCCCC(=O)O[C@@H]1[C@@H](C)[C@@]2(O)[C@@H](C=C(CO)C[C@]3(O)C(=O)C(C)=C[C@@H]23)[C@@H]2C(C)(C)[C@]12OC(C)=O [PMA, phorbol-12 myristate 13-acetate]
stimulation of ADAM9-dependent shedding of EphB4-AP (ADAM9; Adam10/17−/− mEFs): did not enhance
effect on EphB4-AP shedding in the absence of active A9 (EA9 cells) [4]: had no effect

dose dependence of inhibition of ADAM9-dependent release of EphB4-AP (ADAM9; Adam10/17−/− mEFs, 2 hours): dose-dependent manner
Molecule: CC(C)C[C@H](CC(=O)NO)C(=O)N[C@H](C(=O)N[C@@H](C)C(=O)NCCN)C(C)(C)C [TAPI-2]
Ki ([3]; biochemical assays): 17 nM

Molecule: C[C@H](CCC(=O)O)C[C@H](C)C[C@H](C)C(=O)/C=C(\O)[C@H](C)C[C@H](C)C/C=C/[C@@H](C)[C@@H](O)[C@@H](C)[C@@H](O)C[C@@H]1CC[C@@](C)([C@H]2CC[C@@](C)([C@@H](C)O)O2)O1 [ionomycin]
stimulation of ADAM9-dependent shedding of EphB4-AP (ADAM9; Adam10/17−/− mEFs): not responsive
effect on EphB4-AP shedding in the absence of active A9 (EA9 cells) [4]: had no effect

lowest concentration effectively inhibiting ADAM9 activity (ADAM9; increasing inhibition between 1 and 10 μM): 0.5 µM
Molecule: GW280264X

Molecule: TIMP-1: tissue inhibitor of metalloproteinases 1
effect on ADAM9-dependent increase in EphB4-AP shedding (ADAM9; concentrations up to 20 nM, Adam10/17−/− mEFs, 2 hours): not significantly affected; also recorded: did not affect
effect on EphB4 background shedding in EA9 expressing cells ([4]; up to 20 nM, Adam10/17−/− mEFs, 2 hours): no significant effect
inhibition of recombinantly expressed ADAM9 [3]: not inhibited
IC50 (ADAM10 [1]): < 1 nM

stimulation of ADAM9-dependent shedding of EphB4-AP (ADAM9; Adam10/17−/− mEFs): not responsive
Molecule: pervanadate
effect on EphB4-AP shedding in the absence of active A9 (EA9 cells) [4]: had no effect

reduction of the activity of ADAM9 (ADAM9; 10 nM): 40-50%
reduction of the activity of ADAM9 (ADAM9; 20 nM): 75%
effect on ADAM9-dependent EphB4-AP shedding (ADAM9; 20 nM, Adam10/17−/− mEFs, 2 hours): strongly
B1: TIMP-3: tissue inhibitor of metalloproteinases 3 (protein, UniProt P35625 24-211, looked up)
Metalloproteinase inhibitor 3: CTCSPSHPQDAFCNSDIVIRAKVVGKKLVKEGPFGTLVYTIKQMKMYRGFTKMPHVQYIHTEASESLCGLKLEVNKYQYLLTGRVYDGKMYTGLCNFVERWDQLTLSQRKGLNYRYHLGCNCKIKSCYYLPCFVTSKNECLWTDMLSNFGYPGYQSKHYACIRQKGGYCSWYRGWAPPDKSIINATDP
effect on ADAM9-dependent EphB4-AP shedding (ADAM9; 10 nM, Adam10/17−/− mEFs, 2 hours): inhibited ADAM9 partially; also recorded: partially blocked
inhibition of recombinantly expressed ADAM9 [3]: not inhibited
IC50 (ADAM10 [1]): < 1 nM
IC50 (ADAM15): ~20 nM
